# High-throughput results deposited in PubChem BioAssay by several laboratories.
# An excerpt weighted towards active compounds, which were near 1.7% of everything screened.
# CSN inh: inhibitors of CSN-mediated cullin deneddylation, primary screen, biochemical, fluorescence polarization, uHTS. Purified CSN, SCF-Nedd8-OG deneddylation. inhibition, % at 12.5 µM. hit rate 0.38% among 360,000;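 active means pattern-corrected inhibition above about 35%, with an unprinted fluorescence ratio check between 0.5 and 1.5, limit read from the data, passing the limit was not always enough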
#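 assay system = purified human Csn5 enzyme expressed in HEK293T cells | amount = 0.24 nM enzyme | buffer or medium = Tris/NaCl/DTT buffer, pH 7.5 | reagent = 10 nM SCFSkp2-Nedd8OG | compound = one concentration, 12.5 µM, 0.25% DMSO | times = 90 min reaction at room temperature | signal = FP | read-out basis = % inhibition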
# TPT1 inhibitor: Candida albicans TPT1 enzyme inhibitors, primary screen, biochemical, fluorescence polarization; tRNA 2'-phosphotransferase TPT1 (Candida albicans SC5314); recombinant caTPT1, FP RNA substrate dephosphorylation; inhibition, % at 5 µM; hit rate 0.81% among 300,000;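 active means inhibition above the mean of all tested compounds plus 3 SD, set per screening campaign, cut at about 24% in these data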
# HNF4A DNA FP: change in binding of human HNF4A to DNA, primary screen, biochemical, fluorescence polarization, FITC-DNA. Hepatocyte nuclear factor 4-alpha (Homo sapiens), P41235. 1 h. activity change, % at 10 µM. hit rate 0.3% among 360,000; in the data active means activity change above about 30%, passing the limit was not always enough
# IDE cell inh: human IDE inhibitors in live cells, primary screen, fluorescence polarization, HEK cells, FAbetaB substrate; Insulin-degrading enzyme (Homo sapiens), P14735; FAbetaB cleavage; inhibition, % at 5.59 µM; hit rate 0.41% among 320,000;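 active means percent inhibition above the average of all tested compounds plus 3 SD, set per screening campaign, cut at about 16% in these data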;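 further: IDE supplied by intact live HEK cells; FP after avidin binding of uncleaved biotin substrate so inhibition keeps polarization high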
# IDE cell activ: human IDE activators in live cells, primary screen, fluorescence polarization, HEK cells, FAbeta-B substrate. FAbeta-B cleavage; 0% vehicle, 100% cell-free pure enzyme wells. activation, % at 5.96 µM. hit rate 0.073% among 340,000. AID 493087, 2011;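 active means activation above the mean of all tested compounds plus 3 SD, set per screening campaign, cut at about 17% in these data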
# Rpn11 block: Rpn11 (PSMD14) deubiquitinase inhibitors, primary screen, biochemical, fluorescence polarization, uHTS | hit rate 0.59% among 360,000 | AID 588493, 2011 | inhibition, % at 20 µM | human 26S proteasome, Ub4-pepOG fluorescence polarization; 20S core pre-blocked with epoxomicin;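 active means inhibition at 20 µM, scaled to each plate's controls, above about 33%, limit read from the data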
# TPT1 inh confirm: Candida albicans TPT1 inhibitors, confirmation, biochemical, fluorescence polarization, triplicate; inhibition, % at 5 µM; shares compounds with TPT1 inhibitor; hit rate 74% among 2,400; recombinant caTPT1, RNase T1 coupled;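 active means inhibition above the primary screen limit, the mean inhibition of all tested compounds plus 3 SD, cut at about 25% in these data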
# RNase T1 inh: RNase T1 inhibitors, counter-screen for TPT1 inhibitor project, biochemical, fluorescence polarization | shares compounds with TPT1 inhibitor | RNase T1 cleavage, 1536-well | inhibition, % at 5 µM | hit rate 83% among 2,400 | AID 2153, 2009;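 active means inhibition above the solvent-only control well mean plus 3 SD, limit set per screening run, cut at about 23% in these data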;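 further: inhibitors block cleavage so intact labeled substrate keeps polarization high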
# IDE cell inh cf: human IDE inhibitors in live cells, confirmation, fluorescence polarization, HEK cells, FAbetaB substrate. shares compounds with IDE cell inh. FAbetaB cleavage. inhibition, % at 5.59 µM. hit rate 51% among 1,200;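 active means mean inhibition across triplicate wells above the cutoff set by the earlier primary insulin-degrading enzyme screen, cut at about 16% in these data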
# HEK cytotox: cytotoxicity in HEK cells, cytotoxicity control for IDE inhibitor project, cell-based, luminescence. shares compounds with IDE cell inh. hit rate 28% among 1,200. HEK293 cytotoxicity, ATP luminescence. inhibition, % at 5.59 µM; in the data active means inhibition above about 22%
# Rpn11 inh conf: Rpn11 (PSMD14) deubiquitinase inhibitors, confirmation, biochemical, fluorescence polarization, single concentration; purified human 26S proteasome, Ub4-pepOG fluorescence polarization; proteasome pretreated with epoxomicin; AID 602318, 2012; shares compounds with Rpn11 block; hit rate 29% among 1,900; inhibition, % at 20 µM
# MMP-2 counter: MMP-2 enzyme inhibition, confirmation, counter-screen for RPN11 inhibitor project, biochemical, fluorescence, single concentration | hit rate 4% among 1,900 | recombinant MMP-2, FRET peptide cleavage fluorescence | AID 602330, 2012 | inhibition, % at 20 µM | shares compounds with Rpn11 block;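 further: human MMP-2 activated beforehand with APMA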
# Thrombin inh: bovine thrombin protease inhibition, confirmation, counter-screen for Rpn11 inhibitor project, biochemical, fluorescence polarization, single concentration; shares compounds with Rpn11 block; bovine thrombin cleavage of Ub4-pepOG; inhibition, % at 20 µM; hit rate 13% among 1,900;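 active means mean inhibition at least 40% at 20 µM, or signal 3 deviations below plate average, so some actives read negative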
# HNF4A confirm: change in HNF4A binding to DNA, retest, confirmation, biochemical, fluorescence polarization, FITC-DNA. 1 h. activity change, % at 12.5 µM. hit rate 99% among 210. shares compounds with HNF4A DNA FP. AID 1224897, 2016; call rule not given here
# Hits are given with their value; i = inactive; nt = not tested or not shown. Unless noted, no stated cut-off is given here; in the data, active means inhibition above about 40%; inactive means the rest.
SMILES,CSN inh,TPT1 inhibitor,HNF4A DNA FP,IDE cell inh,IDE cell activ,Rpn11 block,TPT1 inh confirm,RNase T1 inh,HNF4A confirm,others
CC1CCN(c2c(NCc3ccc(C(=O)N4c5ccccc5CC4C)cc3)c(=O)c2=O)CC1 (stereo not given),i,i,i,38,i,i,nt,nt,nt,IDE cell inh cf=32;HEK cytotox=i
CN(C)C=Nc1c(Br)cc(Br)c2nonc12,i,i,i,26,i,nt,nt,nt,nt,IDE cell inh cf=62;HEK cytotox=i
N#Cc1c(Nc2cccc(F)c2)sc2c(O)cc(=O)[nH]c12,i,51.3,44.2,i,nt,nt,28.7,40.3,52.2,
COCCNC(=O)c1cc2c(c(-c3cccc(C#Cc4ccc(OC)c(OC)c4)c3)n1)[C@H](CCO)N(S(=O)C(C)(C)C)C2 (stereo not given in full),i,nt,i,nt,nt,i,nt,nt,nt,
O=C(NCC1COc2ccccc2O1)c1cccc(S(=O)(=O)N2CCN(c3ccccc3)CC2)c1 (stereo not given),i,nt,i,nt,i,i,nt,nt,nt,
CC(C)NS(=O)(=O)c1ccc(NC(=S)NC(=O)c2ccc(-c3ccccc3)cc2)cc1,i,i,i,39,i,i,nt,nt,nt,IDE cell inh cf=25;HEK cytotox=37
CCC/C=C/c1ccc(CN2C(C(C)C)C(=O)N(Cc3cn(CC4CCCCC4)nn3)CCS2(=O)=O)cc1 (stereo not given),i,nt,i,nt,nt,i,nt,nt,nt,
O=C1Nc2ccccc2C(=O)N(c2ccc3c(c2)OCCO3)C1C(=O)NC1CC1 (stereo not given),i,nt,i,nt,nt,nt,nt,nt,nt,
O=C(N/N=C/c1ccc(Cl)cc1Cl)c1ccncc1,i,i,i,i,i,i,nt,nt,nt,
Cc1[nH]nc2c1C(c1ccc(-c3ccc(Cl)cc3)o1)C(C#N)=C(N)O2 (stereo not given),i,i,i,i,i,i,nt,nt,nt,
Cc1ccccc1NC(=O)Cc1nc(COC(=O)c2nccnc2N)cs1,i,nt,i,nt,nt,i,nt,nt,nt,
COc1ccc(-c2nnc(C)c3nocc23)cc1,i,67,56,i,i,89,60,69,63,Rpn11 inh conf=48;MMP-2 counter=i;Thrombin inh=i
COc1cccc(Cn2c(C(C)n3c(C)nc4ccccc43)nc3ccccc32)c1 (stereo not given),i,nt,i,nt,nt,nt,nt,nt,nt,
C=CCNc1sc(C(=O)c2ccc(Br)s2)c(N)c1C#N,i,27.9,54.9,i,i,nt,37.8,48.6,50.8,
CCOC(=O)C1=C(C)NC(=O)NC1c1ccc(N2CCC(c3ccccc3)=N2)cc1 (stereo not given),i,53,55,i,i,nt,77,87,62,
O=C(CSc1nc(Nc2ccccc2)nc(N2CCOCC2)n1)Nc1ccc([N+](=O)[O-])cc1,i,i,i,i,i,i,nt,nt,nt,
N#Cc1c(-c2c(Cl)cccc2Cl)noc1/C=C/Nc1ccc(C(=O)O)cc1,i,i,i,i,i,i,nt,nt,nt,
C=CCn1c(SCc2nc3sc4c(c3c(=O)[nH]2)CCCC4)nc2ccccc2c1=O,i,26.6,48.8,i,i,nt,48.1,61.8,65.2,
CC1=NN2C(=N)/C(=C\c3cc(C)n(-c4cccc(C)c4)c3C)C(=O)N=C2S1,i,i,i,i,i,i,nt,nt,nt,
N#CCC(=O)N/N=C/c1ccc(N2N=C(c3ccccc3)CC2c2ccccc2)cc1 (stereo not given),39.5,50.9,49.9,i,i,nt,66.6,78.5,35.3,
COc1cc([C@@H]2[C@H]3CNCC=C3C(C#N)=C(N)C2(C#N)C#N)ccc1OC(C)C,i,34.3,48.1,i,i,nt,24.2,35.6,56.4,
N#C/C(=C\c1ccc(-c2ccccc2C(=O)O)o1)c1nc2ccccc2[nH]1,i,94.8,43.5,31.5,i,nt,116.6,120.6,91.1,IDE cell inh cf=53.4;HEK cytotox=i
COc1ccc(C(=O)/C=C/c2cn(CC(O)CN3CCOCC3)c3ccccc23)cc1 (stereo not given),i,51.5,42.0,i,i,nt,44.8,57.0,75.4,
O=C(O)CSCC(=O)N1CCN(c2ccnc3cc(Cl)ccc23)CC1,i,i,i,30,i,i,nt,nt,nt,IDE cell inh cf=i;HEK cytotox=i
COC(=O)C1CC2=C(CCC2=O)N(c2ccccc2)C1=O (stereo not given),i,nt,i,nt,i,i,nt,nt,nt,
CC1(C(=O)NS(=O)(=O)c2cccc(F)c2)CCN1C(=O)Cc1cccs1 (stereo not given),i,nt,i,nt,nt,i,nt,nt,nt,
COc1ccc(Cn2c(C)nc3c(c(=O)c4ccccc4n3C)c2=O)cc1,i,i,i,i,i,i,nt,nt,nt,
COC(=O)[C@@]12C[C@@H](CC(=O)NCCCCc3ccccc3)C(=O)N(Cc3ccco3)C1=CCC(C)(C)C2,i,nt,i,nt,nt,nt,nt,nt,nt,
CCOc1cc(/C=C2\N=C3CCCCCN3C2=O)ccc1O,58.4,43.1,48.7,i,i,nt,57.9,60.1,71.4,
